The test system of data set [1] is HL-60. Description: Inhibitory concentration to inhibit cell growth 50% was determined in HL60 cells. It is filed as functional, cell-based. The settings on record: Homo sapiens. Put shortly: (§1)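 Leukemia cells grown in RPMI 1640 with 10% FCS, penicillin, streptomycin and 2 mM L-glutamine at 37 °C, 5% CO2. Compounds from 20 mM DMSO stocks, final DMSO ≤0.5%. 2 × 10^5 cells in 1 mL were exposed to a range of concentrations for 48 h. Viable cells were counted by trypan blue on a hemocytometer and expressed as percent of control proliferation.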

Data set [2] deals with HL-60. The experiment in a line: Concentration to induce apoptosis in 50% cells was determined in HL60 cells. It is filed as functional, cell-based. The settings on record: Homo sapiens.
Data set [3] relates to K562. Description: Concentration to induce apoptosis in 50% cells was determined in K562ADR cell lines. It is filed as functional, cell-based. The settings on record: Homo sapiens.
A short description of data set [4]: Percentage of apoptotis in HUT78 cells after 48 h of exposure at 2 uM concentration. The class given is functional, Homo sapiens. Particulars: in the assay text read “at IC90 concentration” for “at 2 uM concentration”. Put shortly: (§2)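 HUT78 (Fas-expressing) and HUT78B1 (nonfunctional death-domain-deleted Fas) cells were exposed to compound for 48 h. Apoptosis was scored morphologically by fluorescence microscopy after acridine orange/ethidium bromide staining, based on chromatin condensation and apoptotic bodies.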

Data set [5] concerns K562. The experiment in a line: Concentration required to inhibit cell growth 50% was determined in K562ADR cell lines. It is filed as functional, cell-based. The settings on record: Homo sapiens. Put shortly:
as §1

Data set [6] has as its system HL-60. Description: Apoptotic concentration to induce apoptosis in 50% cells was determined in HL60R cell lines. The class given is functional, cell-based. The settings on record: Homo sapiens.
For data set [7], the system named is HL-60. Description: Percentage of apoptotis inhibition at 0.5 uM concentration was determined in HL60 cells in the presence of Z-LEHD-fmk inhibitor. It is filed as functional, Homo sapiens. Set-up: scale not given: the % may be the effect or the level left. Put shortly: (§3)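 HL60 cells (2 × 10^5) were pretreated for 2 h with Fas-blocking MoAb ZB4 or with caspase-9 inhibitor Z-LEHD-fmk (5 µM) before compound was added. Apoptosis was scored at 48 h by acridine orange/ethidium bromide morphology and expressed as percent inhibition.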

The test system of data set [8] is K562. Description: Concentration to induce apoptosis in 50% cells was determined in K562 cell lines. The settings on record: Homo sapiens. The class given is functional, cell-based.
Data set [9] deals with HL-60. The experiment in a line: Percentage of apoptotis inhibition at 0.5 uM concentration was determined in HL60 cells in the presence of Fas-blocking monoclonal antibody. The class given is functional, Homo sapiens. Details: scale not given: the % may be the effect or the level left. Put shortly:
as §3

The nature of data set [10]: Concentration required to inhibit cell growth 50% was determined in HL60R cell lines. It is filed as functional, cell-based, Homo sapiens. Put shortly:
as §1

Data set [11] deals with HuT78. Description: Percentage of apoptotis in HUT78B1 cells after 48 h of exposure at 2 uM concentration. It is filed as functional, Homo sapiens. Put shortly:
as §2

Data set [12] in a line: Therapeutic index (IC90/percentage of CFUGEMM inhibition) value after 14 days for bone marrow cells treated with compound at IC90. The class given is cell-based. Particulars: human, 336 h.
Data set [13] concerns HL-60. The experiment in a line: Percentage of mitosis after 8 hr exposure of HL60 cells to the compound at 1 uM. The class given is functional, Homo sapiens. Put shortly: (§4)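 HL60 cells were exposed to compound for 8 h. Mitotic cells were then counted by fluorescence microscopy after acridine orange and ethidium bromide staining.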
Data set [14] deals with Osteoclast-like. The experiment in a line: Percentage of CFU-GEMM inhibition value after 14 days for bone marrow cells treated with compound at IC90. It is filed as functional, Homo sapiens.
Data set [15] concerns HL-60. Description: Percentage of mitosis after 8 hr exposure of HL60 cells at 2 uM. It is filed as functional, Homo sapiens. Put shortly:
as §4

The subject of data set [16] is K562. The experiment in a line: Inhibitory concentration against K562ADR cell lines. It is filed as functional, cell-based. Particulars: Homo sapiens. Put shortly: as §1
In data set [17] the test system is HL-60. Description: Percentage of apoptotis inhibition at 2 uM concentration was determined in HL60 cells in the presence of Fas-blocking monoclonal antibody. It is filed as functional, Homo sapiens. Set-up: scale not given: the % may be the effect or the level left. Put shortly: as §3
The test system of data set [18] is HuT78. The experiment in a line: Percentage of apoptotis was determined in HUT78 cells after 48 h of exposure at 2 uM concentration. It is filed as functional, Homo sapiens. Put shortly:
as §2

For data set [19], the system named is HL-60. The experiment in a line: Concentration to induce apoptosis in 50% cells was determined in HL60R cell lines. The class given is functional, cell-based. Particulars: Homo sapiens.
Data set [20] has as its system HL-60. Description: Percentage of apoptotis inhibition at 2 uM concentration was determined in HL60 cells in the presence of Z-LEHD-fmk inhibitor. It is filed as functional, Homo sapiens. Set-up: scale not given: the % may be the effect or the level left. Put shortly:
as §3

A short description of data set [21]: Inhibitory concentration against HL60R cell lines. The class given is functional, cell-based, Homo sapiens. The settings on record: hl-60. Put shortly: as §1
The test system of data set [22] is HL-60. Description: Percentage of apoptotis inhibition at 0.3 uM concentration was determined in HL60 cells in the presence of Z-LEHD-fmk inhibitor. The class given is functional, Homo sapiens. Details: scale not given: the % may be the effect or the level left. Put shortly: as §3
Data set [23] deals with Osteoclast-like. Description: Percentage of CFU-GEMM inhibition after 14 days for bone marrow cells treated with compound at IC90. The class given is functional, Homo sapiens.
In data set [24] the test system is HL-60. Description: Percentage of apoptotis inhibition at 0.3 uM concentration was determined in HL60 cells in the presence of Fas-blocking monoclonal antibody. Details: scale not given: the % may be the effect or the level left. It is filed as functional, Homo sapiens. Put shortly: as §3
For data set [25], the system named is HL-60. Description: Percentage of mitosis after 8 hr exposure of HL60 cells to the compound at 2.5 nM. It is filed as functional, Homo sapiens. Put shortly: as §4

Each structure is given as a SMILES string. Several values for one entry are separate records, joined by “and”; a condition that tells them apart may be missing. Identical values can stand only once.

`COc1ccc(-c2ccc(-c3cc(OC)c(OC)c(OC)c3)cc2)cc1O` gave an IC50 in data set [1] of 30000 nM. Besides, the concentration at half-maximal activity (AC50) in data set [2] was 35 µM.
For `COc1ccc([C@@H]2ON=C(C)[C@@H]2c2cc(OC)c(OC)c(OC)c2)cc1O`, half-maximal inhibition in data set [1] (IC50) was put at 2000 nM. The AC50 in data set [2] worked out at 3.5 µM.
In the case of `COc1ccc(C2CC(c3cc(OC)c(OC)c(OC)c3)=NO2)cc1O` (configuration not stated), in data set [1], the IC50 turned out to be 3200 nM. Besides, half-maximal activity in data set [2] (AC50) was put at 5.5 µM.
With `COC1=NO[C@H](c2cc(OC)c(OC)c(OC)c2)[C@@H]1c1ccc(OC)c(O)c1`, the AC50 was 2000 nM in data set [3], 2000 nM in data set [6], 400 nM in [8] and 0.5 µM in [2]. Further, the Activity in [4] came out at 75%; in data set [7] it was 91.4%; in data set [9] it was 57%; in data set [11], 40%; in data set [13], 15%. The IC50 in [5] was 500 nM; in data set [1] it was 250 nM; in data set [10] (hl60r) it was 750 nM and 200 nM. Further, the Ratio in data set [12] was 2.6. The CFU-GEMM in [14] was 34%.
For the molecule `COc1ccc(-c2cccc(-c3cc(OC)c(OC)c(OC)c3)c2)cc1O`, the IC50 in data set [1] worked out at 12000 nM. In [2], this molecule registered an AC50 of 22 µM.
For `COc1ccc(-c2cc(-c3cc(OC)c(OC)c(OC)c3)on2)cc1O`, in that order: 3000 nM and 4 µM.
On to `COc1ccc([C@H]2ON=C(S(=O)(=O)c3ccccc3)[C@@H]2c2cc(OC)c(OC)c(OC)c2)cc1O`, for which the half-maximal activity concentration (AC50) was 8000 nM in data set [3], 5000 nM in [19], 2000 nM in data set [8] and 2 µM in [2]. The Activity in data set [15] was determined as 18%; in [17], 25%; in data set [18], 70%; in [20] it was 71.5%; in [11], 46%. The IC50 in [16] was 2000 nM; in data set [1], 900 nM; in [21], 3000 nM and 1000 nM. In data set [12], the Ratio was found to be 2.1. Also, the CFU-GEMM in data set [14] is on record as 42%.
The molecule `COc1ccc(-c2ncccc2-c2cc(OC)c(OC)c(OC)c2)cc1O` returned an IC50 in data set [1] of 5000 nM. Also, the AC50 in data set [2] was 10 µM.
`COc1ccc(-c2cccnc2-c2cc(OC)c(OC)c(OC)c2)cc1O` returned an IC50 in [1] of 300 nM. This molecule also showed an AC50 in [2] of 0.6 µM.
For `COc1ccc(-c2ccccc2-c2cc(OC)c(OC)c(OC)c2)cc1O`, in that order: 20000 nM and 30 µM.
Turning to `COc1ccc([C@H]2C(S(=O)(=O)c3ccccc3)=NO[C@@H]2c2cc(OC)c(OC)c(OC)c2)cc1O`, the midpoint of inhibition in data set [1], the IC50, lay at 15000 nM. In addition, the AC50 in [2] is 25 µM.
Take `COC1=NO[C@@H](c2ccc(OC)c(O)c2)[C@H]1c1cc(OC)c(OC)c(OC)c1`: the AC50 in [3] came to 2000 nM; in data set [19] it was 750 nM; in [8], 400 nM; in [2] it was 0.3 µM. For the same molecule, the Activity in data set [22] turned out to be 50%; in data set [4], 80%; in data set [11], 60%; in data set [13] it was 17%; in data set [24], 25%. For the same molecule, the CFU-GEMM in data set [23] is 36%. The half-inhibitory concentration (IC50) in [5] amounted to 500 nM; in [1], 100 nM; in data set [10] (Homo sapiens, HL60R) it was 250 nM; in [10] (hl60r) it was 250 nM. Moreover, the Ratio in data set [12] turned out to be 2.5.
In the case of `COc1ccc(C2=NOC(c3cc(OC)c(OC)c(OC)c3)C2)cc1O` (configuration not stated), half-maximal inhibition in [1] (IC50) was put at 1500 nM. For the same molecule, in [2], the AC50 worked out at 2.2 µM.
In the same order, the values of `COc1ccc(-c2cc(-c3cc(OC)c(OC)c(OC)c3)no2)cc1O` are 3000 nM and 4.5 µM.
In the case of `COc1ccc(-c2cc(Cl)cnc2-c2cc(OC)c(OC)c(OC)c2)cc1O`, it took 500 nM to reach half-maximal inhibition in [1] (IC50). Further, the AC50 in data set [2] was 0.8 µM.
In the case of `COc1ccc(/C=C\c2cc(OC)c(OC)c(OC)c2)cc1O` [COMBRETASTATIN A4], the Activity in [25] was 88%. For the same molecule, the Ratio in [12] came to 2.4. For the same molecule, in data set [14], the CFU-GEMM was 37%.
`COc1ccc([C@@H]2C(C)=NO[C@@H]2c2cc(OC)c(OC)c(OC)c2)cc1O` gave a half-maximal inhibitory concentration (IC50) in [1] of 2000 nM. This molecule came in with an AC50 in [2] of 3.5 µM.

These data come from ChEMBL document CHEMBL1145181, “Heterocyclic and phenyl double-bond-locked combretastatin analogues possessing potent apoptosis-inducing activity in HL60 and in MDR cell lines” (J Med Chem, 2005).
